Test results as given in ChEMBL document CHEMBL4828740, “Discovery of Quinoxaline-Based P1-P3 Macrocyclic NS3/4A Protease Inhibitors with Potent Activity against Drug-Resistant Hepatitis C Virus Variants” (J Med Chem, 2021).
pEC50, pKi: −log10 of the molar value.

Columns and labels:
[1] = tested on: Hepatitis C virus; experiment: Antiviral activity against HCV genotype 1b infected in human Huh7 cells incubated for 96 hrs by luciferase assay; assay type: functional, organism-based, Hepacivirus hominis; settings: Huh-7, 96 h
In short: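 Con1 (GT-1b) luciferase reporter replicon carrying the H77 (GT-1a) NS3 protease region, either WT or with A156T or D168A introduced by megaprimer mutagenesis. Cured Huh7 cells grown in DMEM with 10% heat-inactivated FBS and 0.1 mM non-essential amino acids. Cells electroporated with replicon RNA and kept with serially diluted inhibitor.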

[2] = tested on: Hepatitis C virus; experiment: Antiviral activity against HCV genotype 1b harboring A156T mutant infected in human Huh7 cells incubated for 96 hrs by luciferase assay; assay type: functional, organism-based, Hepacivirus hominis; settings: subtype 1b, Huh-7, 96 h
In short: (§1)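 Con1 (GT-1b) luciferase reporter replicon carrying the H77 (GT-1a) NS3 protease region, with the mutation introduced by megaprimer site-directed mutagenesis. Cured Huh7 cells were grown in DMEM with 10% heat-inactivated FBS and 0.1 mM non-essential amino acids, electroporated with replicon RNA transcripts, and kept with serially diluted inhibitor. EC50 was taken directly from the inhibition curves.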

[3] = molecular target: T1, Hepatitis C virus serine protease, NS3/NS4A (Hepatitis C virus, UniProt A3EZI9+D2K2A8); experiment: Inhibition of HCV GT-1a NS3/4a protease using Ac-DE-D(Edans)-EE-Abu-c-[COO]-AS-K(Dabcy1)-NH2 preincubated for 1 hr followed by substrate addition; assay type: protein complex, Hepatitis C virus subtype 1a
[4] = molecular target: T1, Hepatitis C virus serine protease, NS3/NS4A; experiment: Inhibition of HCV GT-3a NS3/4a protease using Ac-DE-D(Edans)-EE-Abu-c-[COO]-AS-K(Dabcy1)-NH2 preincubated for 1 hr followed by substrate addition; assay type: protein-complex assay, Hepatitis C virus subtype 3a
[5] = tested on: Hepatitis C virus; experiment: Antiviral activity against HCV genotype 1b harboring D168A mutant infected in human Huh7 cells incubated for 96 hrs by luciferase assay; assay type: functional, organism-based, Hepacivirus hominis; settings: subtype 1b, Huh-7, 96 h; in short: as §1

Compound	pEC50 [1]	pEC50 [2]	pKi [3]	pKi [4]	pEC50 [5]
COc1ccc2nc(C)c(O[C@@H]3C[C@H]4C(=O)N[C@]5(C(=O)NS(=O)(=O)C6(C)CC6)C[C@H]5/C=C/CCCCC[C@H](NC(=O)O[C@@H](C)C(F)(F)F)C(=O)N4C3)nc2c1	9.10	8.09	9.15	–	–
COc1ccc2nc(C)c(O[C@@H]3C[C@H]4C(=O)N[C@]5(C(=O)NS(=O)(=O)C6(C)CC6)C[C@H]5/C=C/CCCCC[C@H](NC(=O)OC5(C)CCCC5)C(=O)N4C3)nc2c1	8.43	7.31	8.74	6.82	8.33
COc1ccc2nc(O[C@@H]3C[C@H]4C(=O)N[C@]5(C(=O)NS(=O)(=O)C6(C)CC6)C[C@H]5/C=C/CCCCC[C@H](NC(=O)OCC5(C)CC5)C(=O)N4C3)c(C(F)(F)F)nc2c1	8.24	7.39	8.54	–	8.08
COc1ccc2nc(O[C@@H]3C[C@H]4C(=O)N[C@]5(C(=O)NS(=O)(=O)C6(C)CC6)C[C@H]5/C=C/CCCCC[C@H](NC(=O)OC5CCC5)C(=O)N4C3)c(C(F)(F)F)nc2c1	8.74	8.02	8.07	6.06	7.30
COc1ccc2nc(O[C@@H]3C[C@H]4C(=O)N[C@]5(C(=O)NS(=O)(=O)C6(C)CC6)C[C@H]5/C=C/CCCCC[C@H](NC(=O)O[C@@H]5CCC[C@H]5F)C(=O)N4C3)c(C(F)(F)F)nc2c1	9.70	7.46	8.10	–	8.64
COc1ccc2nc(O[C@@H]3C[C@H]4C(=O)N[C@]5(C(=O)NS(=O)(=O)C6(C)CC6)C[C@H]5/C=C/CCCCC[C@H](NC(=O)O[C@@H](C)C5CC5)C(=O)N4C3)c(C(F)(F)F)nc2c1	8.48	7.74	8.00	6.39	7.74
COc1ccc2nc(C)c(O[C@@H]3C[C@H]4C(=O)N[C@]5(C(=O)NS(=O)(=O)C6(C)CC6)C[C@H]5/C=C/CCCCC[C@H](NC(=O)O[C@@H](C)C(C)C)C(=O)N4C3)nc2c1	9.22	8.15	8.72	–	8.44
CCc1nc2ccc(OC)cc2nc1O[C@@H]1C[C@H]2C(=O)N[C@]3(C(=O)NS(=O)(=O)C4CC4)C[C@H]3/C=C/CCCCC[C@H](NC(=O)OC(C)(C)C)C(=O)N2C1	–	–	–	–	8.20
COc1ccc2nc(C)c(O[C@@H]3C[C@H]4C(=O)N[C@]5(C(=O)NS(=O)(=O)C6(C)CC6)C[C@H]5/C=C/CCCCC[C@H](NC(=O)OC5CCCC5)C(=O)N4C3)nc2c1	10.00	–	8.96	6.92	8.72
COc1ccc2nc(C)c(O[C@@H]3C[C@H]4C(=O)N[C@]5(C(=O)NS(=O)(=O)C6(C)CC6)C[C@H]5/C=C/CCCCC[C@H](NC(=O)O[C@H](C)C(C)C)C(=O)N4C3)nc2c1	9.52	8.11	8.82	–	8.72
COc1ccc2nc(O[C@@H]3C[C@H]4C(=O)N[C@]5(C(=O)NS(=O)(=O)C6(C)CC6)C[C@H]5/C=C/CCCCC[C@H](NC(=O)OC5CC(F)(F)C5)C(=O)N4C3)c(C(F)(F)F)nc2c1	8.49	7.46	7.96	–	8.16
CCC1(OC(=O)N[C@H]2CCCCC/C=C/[C@@H]3C[C@@]3(C(=O)NS(=O)(=O)C3(C)CC3)NC(=O)[C@@H]3C[C@@H](Oc4nc5cc(OC)ccc5nc4C)CN3C2=O)CCCC1	8.80	8.08	8.89	–	8.33
COc1ccc2nc(C)c(O[C@@H]3C[C@H]4C(=O)N[C@]5(C(=O)NS(=O)(=O)C6(C)CC6)C[C@H]5/C=C/CCCCC[C@H](NC(=O)O[C@H](C)C5CC5)C(=O)N4C3)nc2c1	9.52	7.96	8.82	–	8.43
COc1ccc2nc(O[C@@H]3C[C@H]4C(=O)N[C@]5(C(=O)NS(=O)(=O)C6(C)CC6)C[C@H]5/C=C/CCCCC[C@H](NC(=O)OC5C[C@@H]6C[C@@H]6C5)C(=O)N4C3)c(C(F)(F)F)nc2c1 (stereo not given in full)	–	7.15	9.70	6.77	8.68
COc1ccc2nc(O[C@@H]3C[C@H]4C(=O)N[C@]5(C(=O)NS(=O)(=O)C6(C)CC6)C[C@H]5/C=C/CCCCC[C@H](NC(=O)OCC(C)(C)C)C(=O)N4C3)c(C(F)(F)F)nc2c1	8.31	6.80	8.54	–	7.85
COc1ccc2nc(C)c(O[C@@H]3C[C@H]4C(=O)N[C@]5(C(=O)NS(=O)(=O)C6(C)CC6)C[C@H]5/C=C/CCCCC[C@H](NC(=O)OC5(C)CC5)C(=O)N4C3)nc2c1	9.52	7.92	8.36	–	8.46
COc1ccc2nc(C)c(O[C@@H]3C[C@H]4C(=O)N[C@]5(C(=O)NS(=O)(=O)C6(C)CC6)C[C@H]5/C=C/CCCCC[C@H](NC(=O)OCC5(C)CC5)C(=O)N4C3)nc2c1	9.10	8.07	9.15	–	8.42
COc1ccc2nc(C)c(O[C@@H]3C[C@H]4C(=O)N[C@]5(C(=O)NS(=O)(=O)C6(C)CC6)C[C@H]5/C=C/CCCCC[C@H](NC(=O)OC5(C)CCC5)C(=O)N4C3)nc2c1	9.30	8.38	8.85	–	8.47
COc1ccc2nc(O[C@@H]3C[C@H]4C(=O)N[C@]5(C(=O)NS(=O)(=O)C6(C)CC6)C[C@H]5/C=C/CCCCC[C@H](NC(=O)O[C@H](C)C(C)C)C(=O)N4C3)c(C(F)(F)F)nc2c1	8.68	7.35	8.52	–	8.20
COc1ccc2nc(O[C@@H]3C[C@H]4C(=O)N[C@]5(C(=O)NS(=O)(=O)C6(C)CC6)C[C@H]5/C=C/CCCCC[C@H](NC(=O)OCC5(C(F)(F)F)CC5)C(=O)N4C3)c(C(F)(F)F)nc2c1	8.92	7.37	8.46	–	8.34
COc1ccc2nc(C)c(O[C@@H]3C[C@H]4C(=O)N[C@]5(C(=O)NS(=O)(=O)C6(C)CC6)C[C@H]5/C=C/CCCCC[C@H](NC(=O)O[C@@H](C)C5CC5)C(=O)N4C3)nc2c1	8.28	6.89	8.74	–	8.00
COc1ccc2nc(O[C@@H]3C[C@H]4C(=O)N[C@]5(C(=O)NS(=O)(=O)C6(C)CC6)C[C@H]5/C=C/CCCCC[C@H](NC(=O)OC5(C)CC5)C(=O)N4C3)c(C(F)(F)F)nc2c1	8.24	7.00	7.96	–	7.85
COc1ccc2nc(O[C@@H]3C[C@H]4C(=O)N[C@]5(C(=O)NS(=O)(=O)C6(C)CC6)C[C@H]5/C=C/CCCCC[C@H](NC(=O)OCC(C)C)C(=O)N4C3)c(C(F)(F)F)nc2c1	8.32	7.04	8.40	–	7.82
COc1ccc2nc(C)c(O[C@@H]3C[C@H]4C(=O)N[C@]5(C(=O)NS(=O)(=O)C6(C)CC6)C[C@H]5/C=C/CCCCC[C@H](NC(=O)OC5CC(F)(F)C5)C(=O)N4C3)nc2c1	9.22	8.28	9.22	–	8.39
COc1ccc2nc(C)c(O[C@@H]3C[C@H]4C(=O)N[C@]5(C(=O)NS(=O)(=O)C6(C)CC6)C[C@H]5/C=C/CCCCC[C@H](NC(=O)OC(C)C)C(=O)N4C3)nc2c1	–	–	8.68	–	–
COc1ccc2nc(O[C@@H]3C[C@H]4C(=O)N[C@]5(C(=O)NS(=O)(=O)C6(C)CC6)C[C@H]5/C=C/CCCCC[C@H](NC(=O)O[C@H](C)C5CC5)C(=O)N4C3)c(C(F)(F)F)nc2c1	8.59	7.36	7.92	–	7.72
